Activity calls are given as the source filed them. No cut-off for these calls is given here.
Legend:
LoVo = test: Antiproliferative activity against human LoVo cells assessed as inhibition of cell growth incubated for 72 hrs by cell-titer glo assay; format: functional, cell-based
Method in brief: (§1)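 Cells seeded at 10,000–30,000/cm² (adherent) or 100,000/mL (nonadherent) in medium with 10% fetal calf serum; after 24 h, treated in duplicate with serial dilutions for 72 h. Viable cell number read by CellTiter-Glo luminescence; IC50 from sigmoidal fit; at least two independent experiments.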

[1] = molecular target: Casein kinase I homolog 1 (Saccharomyces cerevisiae S288c) (UniProt P23291); test: Inhibition of yeast CK1 assessed as residual activity at 0.1 uM relative to control
HEL = test: Antiproliferative activity against human HEL cells assessed as inhibition of cell growth incubated for 72 hrs by cell-titer glo assay; format: functional, cell-based; method in brief: as §1
[2] = molecular target: Serine/threonine-protein kinase NIM1 (Homo sapiens, UniProt Q8IY84); test: Inhibition of NIM1 (unknown origin) in presence of [gamma-33P]ATP
SK-MES-1 = test: Antiproliferative activity against human SK-MES-1 cells assessed as inhibition of cell growth incubated for 72 hrs by cell-titer glo assay; format: functional, cell-based; settings: SK-MES-1, 72 h
[3] = Antiproliferative activity against human LUDLU-1 cells assessed as inhibition of cell growth incubated for 72 hrs by cell-titer glo assay; format: functional, cell-based; settings: LUDLU-1, 72 h; method in brief: as §1
[4] = molecular target: Calcium/calmodulin-dependent protein kinase type II subunit gamma (Homo sapiens) (UniProt Q13555); test: Inhibition of N-terminal 6His-tagged recombinant human CaMKIIgamma (1 to 330 residues) expressed in baculovirus infected Sf21 cells assessed as residual activity at 0.1 uM relative to control
KU812 cell line = test: Antiproliferative activity against human KU812 cell line assessed as inhibition of cell growth incubated for 72 hrs by cell-titer glo assay; format: functional, cell-based; settings: KU812, 72 h; method in brief: as §1
[5] = Inhibition of SULU1 (unknown origin) in presence of [gamma-33P]ATP; parameters: species or system Homo sapiens
UACC-62 = test: Antiproliferative activity against human UACC-62 cells assessed as inhibition of cell growth incubated for 72 hrs by cell-titer glo assay; format: functional, cell-based; settings: UACC-62, 72 h
[6] = molecular target: Serine/threonine-protein kinase D1 (Homo sapiens) (UniProt Q15139); test: Inhibition of N-terminal His6-tagged recombinant full-length human PKCmu expressed in Sf21 cells assessed as residual activity at 1 uM relative to control
[7] = molecular target: Calcium/calmodulin-dependent protein kinase type 1 (Homo sapiens) (UniProt Q14012); test: Inhibition of recombinant human CaMKI assessed as residual activity at 1 uM relative to control
NHDF = test: Induction of DNA damage in human NHDF cells assessed as H2AX phosphorylation at 0.5 to 1 uM incubated for 8 hrs followed by compound washout and measured after 24 to 48 hrs by Western blotting analysis; format: toxicity, cell-based; settings: dose 0.5-1 µM
[8] = molecular target: Inhibitor of nuclear factor kappa-B kinase subunit beta (Homo sapiens, UniProt O14920); test: Inhibition of IKK2 (unknown origin) in presence of [gamma-33P]ATP
[9] = molecular target: Tyrosine-protein kinase ABL2 (Mus musculus) (UniProt Q4JIM5); test: Inhibition of N-terminal His6-tagged recombinant mouse Arg (27 to end residues) expressed in Sf21 cells assessed as residual activity at 1 uM relative to control
[10] = molecular target: Serine/threonine-protein kinase DCLK2 (Homo sapiens) (UniProt Q8N568); test: Inhibition of N-terminal 6His-tagged recombinant human DCAMKL2 (376 to end residues) expressed in baculovirus infected Sf21 cells assessed as residual activity at 1 uM relative to control
A2780 = test: Induction of DNA damage in human A2780 cells assessed as H2AX phosphorylation at 0.5 to 1 uM incubated for 8 hrs followed by compound washout and measured after 24 to 48 hrs by Western blotting analysis; format: functional, cell-based; settings: dose 0.5-1 µM
U2OS = test: Antiproliferative activity against human U2OS cells assessed as inhibition of cell growth incubated for 72 hrs by cell-titer glo assay; format: functional, cell-based
U-251 = test: Antiproliferative activity against human U-251 cells assessed as inhibition of cell growth incubated for 72 hrs by cell-titer glo assay; format: functional, cell-based; settings: U-251, 72 h
[11] = molecular target: Cyclin-dependent kinase 1/cyclin B1 (Homo sapiens, UniProt P06493); test: Inhibition of CDK1/CycB (unknown origin) in presence of [gamma-33P]ATP; format: protein-complex assay
MIA PaCa-2 = test: Antiproliferative activity against human MIA PaCa-2 cells assessed as inhibition of cell growth incubated for 72 hrs by cell-titer glo assay; format: functional, cell-based; settings: MIA PaCa-2, 72 h
Method in brief: (§2)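 Cells from ATCC or ECACC, kept in supplier-recommended medium with 1% penicillin-streptomycin at 37°C, 5% CO₂. Seeded at 10,000–30,000/cm² (adherent) or 100,000/mL (nonadherent) in medium with 10% fetal calf serum. Dosed after 24 h in duplicate with serial dilutions. Viable cells read by CellTiter-Glo 72 h later. IC50 from sigmoidal fit. At least two independent experiments.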

SU-DHL10 = test: Antiproliferative activity against human SU-DHL-10 cells assessed as inhibition of cell growth incubated for 72 hrs by cell-titer glo assay; format: functional, cell-based; settings: SU-DHL10, 72 h
Activated CDC42 kinase 1 = Activated CDC42 kinase 1 (Homo sapiens, UniProt Q07912); test: Inhibition of ACK1 (unknown origin) in presence of [gamma-33P]ATP
[12] = molecular target: Tyrosine-protein kinase Fer (Homo sapiens) (UniProt P16591); test: Inhibition of N-terminal His6 tagged recombinant human Fer (541 to end residues) expressed in baculovirus infected Sf21 cells assessed as residual activity at 0.1 uM relative to control
SF-268 = test: Antiproliferative activity against human SF-268 cells assessed as inhibition of cell growth incubated for 72 hrs by cell-titer glo assay; format: functional, cell-based; settings: SF-268, 72 h; method in brief: as §2
[13] = molecular target: CDK9/cyclin T1 (Homo sapiens) (UniProt O60563+P50750); test: Inhibition of C-terminal 6His-tagged full-length recombinant human CDK9/ full-length human cyclin T1 expressed in baculovirus infected Sf21 cells assessed as residual activity at 0.1 uM relative to control
LS174T = test: Antiproliferative activity against human LS174T cells assessed as inhibition of cell growth incubated for 72 hrs by cell-titer glo assay; format: functional, cell-based; method in brief: as §1
1A9 = test: Antiproliferative activity against human 1A9 cells assessed as inhibition of cell growth incubated for 72 hrs by cell-titer glo assay; format: functional, cell-based; settings: 1A9, 72 h
Method in brief: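 Cells seeded 10,000–30,000/cm² (adherent) or 100,000/mL (suspension) in medium with 10% fetal calf serum; after 24 h treated in duplicate with serial dilutions for 72 h. Viable cells read by CellTiter-Glo luminescence; IC50 from sigmoidal fit; at least two independent experiments.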

[14] = Cmax in Beagle dog at 5 mg/kg, po by LC-MS analysis; format: ADME, organism-based, Canis lupus familiaris; settings: in vivo
[15] = molecular target: Casein kinase I isoform delta (Homo sapiens) (UniProt P48730); test: Inhibition of N-terminal GST-tagged recombinant human CK1delta (1 to 294 residues) expressed in E. coli assessed as residual activity at 1 uM relative to control
Casein kinase I isoform delta (Homo sapiens), sequence (P48730 whole entry, looked up, the tested form may be a part, canonical isoform): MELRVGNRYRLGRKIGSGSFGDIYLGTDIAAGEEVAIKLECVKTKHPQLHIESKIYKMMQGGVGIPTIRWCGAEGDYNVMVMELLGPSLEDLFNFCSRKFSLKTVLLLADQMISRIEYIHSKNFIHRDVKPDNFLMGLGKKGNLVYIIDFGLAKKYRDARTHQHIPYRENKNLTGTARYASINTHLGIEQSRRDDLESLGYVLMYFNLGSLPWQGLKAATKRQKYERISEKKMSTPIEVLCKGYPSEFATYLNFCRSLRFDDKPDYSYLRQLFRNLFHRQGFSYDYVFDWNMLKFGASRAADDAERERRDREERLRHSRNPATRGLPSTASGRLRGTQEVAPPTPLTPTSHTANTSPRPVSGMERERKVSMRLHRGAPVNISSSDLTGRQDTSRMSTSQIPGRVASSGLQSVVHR

Serine/threonine-protein kinase NIM1, sequence (Q8IY84 whole entry): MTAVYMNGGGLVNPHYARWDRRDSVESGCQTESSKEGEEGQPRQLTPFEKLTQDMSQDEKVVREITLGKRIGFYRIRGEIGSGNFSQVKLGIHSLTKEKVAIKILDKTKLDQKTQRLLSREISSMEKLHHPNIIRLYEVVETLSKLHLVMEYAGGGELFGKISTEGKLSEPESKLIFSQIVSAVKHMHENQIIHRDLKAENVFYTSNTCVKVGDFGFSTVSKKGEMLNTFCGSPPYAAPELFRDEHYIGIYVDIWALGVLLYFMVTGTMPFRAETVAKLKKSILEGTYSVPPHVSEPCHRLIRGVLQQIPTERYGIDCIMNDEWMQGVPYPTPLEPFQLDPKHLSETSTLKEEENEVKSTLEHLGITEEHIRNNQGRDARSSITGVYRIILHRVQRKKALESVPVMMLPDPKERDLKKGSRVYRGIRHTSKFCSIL
Inhibitor of nuclear factor kappa-B kinase subunit beta, sequence (O14920 whole entry): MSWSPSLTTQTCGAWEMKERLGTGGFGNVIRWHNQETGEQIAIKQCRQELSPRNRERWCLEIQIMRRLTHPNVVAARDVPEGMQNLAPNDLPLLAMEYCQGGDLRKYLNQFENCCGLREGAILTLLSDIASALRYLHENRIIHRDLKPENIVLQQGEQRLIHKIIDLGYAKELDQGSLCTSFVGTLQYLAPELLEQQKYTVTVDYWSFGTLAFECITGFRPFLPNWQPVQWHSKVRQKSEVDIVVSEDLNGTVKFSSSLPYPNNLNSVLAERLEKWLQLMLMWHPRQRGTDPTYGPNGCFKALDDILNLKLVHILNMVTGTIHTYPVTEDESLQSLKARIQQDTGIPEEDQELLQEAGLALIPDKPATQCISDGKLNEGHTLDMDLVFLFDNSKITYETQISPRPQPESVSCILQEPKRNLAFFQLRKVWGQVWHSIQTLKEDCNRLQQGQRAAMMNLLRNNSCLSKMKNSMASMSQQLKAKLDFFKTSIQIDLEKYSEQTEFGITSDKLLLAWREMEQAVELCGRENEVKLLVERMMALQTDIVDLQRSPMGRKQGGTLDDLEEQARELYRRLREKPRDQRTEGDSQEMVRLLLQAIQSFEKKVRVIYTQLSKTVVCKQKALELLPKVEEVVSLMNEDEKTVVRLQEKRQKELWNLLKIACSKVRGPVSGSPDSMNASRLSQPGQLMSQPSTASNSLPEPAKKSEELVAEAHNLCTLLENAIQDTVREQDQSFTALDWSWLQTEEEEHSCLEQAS
Activated CDC42 kinase 1, sequence (Q07912 whole entry): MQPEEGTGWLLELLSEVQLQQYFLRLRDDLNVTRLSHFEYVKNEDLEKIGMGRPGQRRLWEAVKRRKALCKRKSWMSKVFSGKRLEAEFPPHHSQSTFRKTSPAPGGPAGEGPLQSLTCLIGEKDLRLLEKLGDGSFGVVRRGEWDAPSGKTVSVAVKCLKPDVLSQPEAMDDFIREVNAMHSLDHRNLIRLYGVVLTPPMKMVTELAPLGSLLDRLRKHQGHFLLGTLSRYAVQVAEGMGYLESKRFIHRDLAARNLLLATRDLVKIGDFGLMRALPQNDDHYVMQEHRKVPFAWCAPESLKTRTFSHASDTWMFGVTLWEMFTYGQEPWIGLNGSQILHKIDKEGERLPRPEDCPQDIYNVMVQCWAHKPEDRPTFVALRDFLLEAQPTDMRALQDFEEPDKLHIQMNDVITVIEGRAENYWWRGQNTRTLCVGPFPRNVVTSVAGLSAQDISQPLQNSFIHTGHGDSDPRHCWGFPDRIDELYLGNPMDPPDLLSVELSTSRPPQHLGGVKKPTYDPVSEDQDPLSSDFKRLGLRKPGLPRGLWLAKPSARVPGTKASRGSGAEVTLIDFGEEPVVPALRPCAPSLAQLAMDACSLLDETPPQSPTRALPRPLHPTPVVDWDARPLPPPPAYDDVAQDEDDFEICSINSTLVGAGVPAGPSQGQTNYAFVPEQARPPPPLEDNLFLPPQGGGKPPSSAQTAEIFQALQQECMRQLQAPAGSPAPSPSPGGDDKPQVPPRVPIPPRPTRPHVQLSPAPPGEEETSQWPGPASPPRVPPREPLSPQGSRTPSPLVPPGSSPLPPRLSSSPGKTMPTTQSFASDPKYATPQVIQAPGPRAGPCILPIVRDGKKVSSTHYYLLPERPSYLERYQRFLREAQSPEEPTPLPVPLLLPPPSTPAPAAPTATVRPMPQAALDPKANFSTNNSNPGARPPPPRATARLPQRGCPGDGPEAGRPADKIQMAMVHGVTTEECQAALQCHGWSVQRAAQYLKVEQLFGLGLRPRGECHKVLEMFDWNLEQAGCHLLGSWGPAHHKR
Tyrosine-protein kinase ABL2 (Mus musculus), sequence (Q4JIM5 whole entry): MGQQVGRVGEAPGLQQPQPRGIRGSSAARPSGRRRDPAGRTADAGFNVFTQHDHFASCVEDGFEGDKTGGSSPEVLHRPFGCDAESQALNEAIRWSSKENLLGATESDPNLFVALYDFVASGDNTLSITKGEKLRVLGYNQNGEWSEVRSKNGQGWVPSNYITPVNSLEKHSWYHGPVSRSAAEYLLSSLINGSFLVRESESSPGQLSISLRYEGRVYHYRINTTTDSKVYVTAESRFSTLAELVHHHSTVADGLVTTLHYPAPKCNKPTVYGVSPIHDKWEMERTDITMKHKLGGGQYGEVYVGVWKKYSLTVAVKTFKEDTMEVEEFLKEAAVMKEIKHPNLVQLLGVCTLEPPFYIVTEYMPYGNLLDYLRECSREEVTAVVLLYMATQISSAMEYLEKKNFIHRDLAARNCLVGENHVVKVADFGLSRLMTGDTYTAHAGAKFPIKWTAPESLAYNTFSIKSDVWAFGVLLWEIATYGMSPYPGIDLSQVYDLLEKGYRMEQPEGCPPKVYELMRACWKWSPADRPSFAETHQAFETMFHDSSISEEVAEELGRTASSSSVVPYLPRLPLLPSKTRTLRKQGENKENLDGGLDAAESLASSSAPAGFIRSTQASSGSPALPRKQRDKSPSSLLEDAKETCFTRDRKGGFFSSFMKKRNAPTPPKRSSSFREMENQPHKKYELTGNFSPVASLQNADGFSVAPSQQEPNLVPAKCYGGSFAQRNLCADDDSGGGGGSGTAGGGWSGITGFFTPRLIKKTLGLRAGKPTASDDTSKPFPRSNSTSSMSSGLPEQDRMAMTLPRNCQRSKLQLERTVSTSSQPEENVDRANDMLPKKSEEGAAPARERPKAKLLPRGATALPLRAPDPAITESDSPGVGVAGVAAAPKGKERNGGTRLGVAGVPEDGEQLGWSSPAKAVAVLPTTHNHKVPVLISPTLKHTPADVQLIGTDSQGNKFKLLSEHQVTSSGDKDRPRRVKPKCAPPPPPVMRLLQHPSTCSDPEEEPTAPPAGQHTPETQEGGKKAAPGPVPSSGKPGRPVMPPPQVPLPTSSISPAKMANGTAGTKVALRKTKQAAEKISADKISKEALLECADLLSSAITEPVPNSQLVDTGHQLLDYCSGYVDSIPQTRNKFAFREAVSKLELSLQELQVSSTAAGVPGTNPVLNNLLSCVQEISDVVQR
Serine/threonine-protein kinase DCLK2 (Homo sapiens), sequence (Q8N568 whole entry): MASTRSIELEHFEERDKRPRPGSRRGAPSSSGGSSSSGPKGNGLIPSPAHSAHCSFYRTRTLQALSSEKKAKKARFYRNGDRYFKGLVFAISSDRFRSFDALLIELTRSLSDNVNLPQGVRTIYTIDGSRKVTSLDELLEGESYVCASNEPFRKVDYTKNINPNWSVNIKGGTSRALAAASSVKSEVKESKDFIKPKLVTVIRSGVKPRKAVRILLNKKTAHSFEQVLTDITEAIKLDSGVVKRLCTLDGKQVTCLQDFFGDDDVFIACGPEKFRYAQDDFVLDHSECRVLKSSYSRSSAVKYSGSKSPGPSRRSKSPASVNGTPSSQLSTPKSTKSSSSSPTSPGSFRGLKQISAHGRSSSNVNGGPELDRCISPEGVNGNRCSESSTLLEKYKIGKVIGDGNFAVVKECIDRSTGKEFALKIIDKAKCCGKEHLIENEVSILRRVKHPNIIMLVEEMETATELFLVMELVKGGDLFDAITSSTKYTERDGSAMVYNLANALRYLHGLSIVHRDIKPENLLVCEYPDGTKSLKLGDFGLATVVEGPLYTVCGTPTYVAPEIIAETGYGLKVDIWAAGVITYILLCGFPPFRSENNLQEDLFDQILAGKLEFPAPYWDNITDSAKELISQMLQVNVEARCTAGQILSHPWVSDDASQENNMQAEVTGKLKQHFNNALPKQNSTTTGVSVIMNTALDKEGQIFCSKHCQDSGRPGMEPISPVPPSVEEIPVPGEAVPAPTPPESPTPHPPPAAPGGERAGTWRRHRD
Calcium/calmodulin-dependent protein kinase type 1 (Homo sapiens), sequence (Q14012 whole entry, looked up): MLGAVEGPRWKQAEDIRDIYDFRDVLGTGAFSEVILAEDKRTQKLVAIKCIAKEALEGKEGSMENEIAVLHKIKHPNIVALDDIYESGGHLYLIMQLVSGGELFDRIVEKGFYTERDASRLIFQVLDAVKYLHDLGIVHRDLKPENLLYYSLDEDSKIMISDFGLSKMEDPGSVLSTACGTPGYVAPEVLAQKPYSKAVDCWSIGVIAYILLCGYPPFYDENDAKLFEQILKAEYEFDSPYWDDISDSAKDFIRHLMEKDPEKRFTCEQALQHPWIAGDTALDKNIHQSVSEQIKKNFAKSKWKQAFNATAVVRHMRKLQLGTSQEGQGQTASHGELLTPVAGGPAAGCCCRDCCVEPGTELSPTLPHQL

CN1CCN(c2ccc(OC(F)(F)F)c(Nc3ncc4c(n3)-c3c(c(C(N)=O)nn3CCO)CC4)c2)CC1 [ONVANSERTIB]
IC50 (LoVo): 65 nM
Activity [1]: 42%
IC50 (HEL): 48 nM
IC50 [2]: > 10000 nM
IC50 (SK-MES-1): 367 nM
IC50 [3]: 32 nM
Activity [4]: 123%
IC50 (KU812 cell line): 20 nM
IC50 [5]: > 10000 nM
IC50 (UACC-62): 103 nM
Activity [6]: 85%
Activity [7]: 87%
Activity (NHDF): Non-Toxic
IC50 [8]: > 10000 nM
Activity [9]: 85%
Activity [10]: 90%
Activity (A2780): Active
IC50 (U2OS): 285 nM
IC50 (U-251): 190 nM
IC50 [11]: > 10000 nM
IC50 (MIA PaCa-2): 112 nM
IC50 (SU-DHL10): 43 nM
IC50 (Activated CDC42 kinase 1): > 10000 nM
Activity [12]: 125%
IC50 (SF-268): 90 nM
Activity [13]: 64%
IC50 (LS174T): 164 nM
IC50 (1A9): 62 nM
Cmax [14]: 1200 nM
Activity [15]: 73%

From ChEMBL document CHEMBL5678806, “NMS-P937, an orally available, specific small-molecule polo-like kinase 1 inhibitor with antitumor activity in solid and hematologic malignancies” (Mol Cancer Ther, 2012)
